# Measurements taken from ChEMBL document CHEMBL1134940, “Highly potent non-peptidic inhibitors of the HCV NS3/NS4A serine protease” (Bioorg Med Chem Lett, 2002).
# Experiments:
# Format in all cases: protein-complex assay, Hepacivirus hominis
# [1] = target: T1, Hepatitis C virus serine protease, NS3/NS4A (Hepatitis C virus, UniProt A3EZI9+D2K2A8); test: Inhibition of HCV serine protease NS3/NS4A in the presence of Zn
# Summary of the method: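 Same setup run with ZnCl₂ added instead of EDTA. NS3 protease construct (first 183 residues; 12 nM active sites) plus the 17-residue NS4A surrogate peptide. Inhibitor at several concentrations preincubated 30 min at 21–24 °C. The Edans/Dabcyl quenched-fluorescence depsipeptide substrate was then added to start the reaction.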
# [2] = target: T1, Hepatitis C virus serine protease, NS3/NS4A; test: Inhibition of HCV serine protease NS3/NS4A in the presence of EDTA
# Summary of the method: (§1)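 No Zn(II) added; EDTA included. Inhibitor at varying concentrations preincubated 30 min at room temperature (21–24 °C). Reaction started with the quenched-fluorescence substrate Ac-DED(Edans)EE-Abu[COO]-ASK(Dabcyl)-CONH₂.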
# [3] = target: T1, Hepatitis C virus serine protease, NS3/NS4A; test: Inhibition of HCV serine protease NS3/NS4A in the presence of EDTA.; summary of the method: as §1
# T1 sequence (D2K2A8 whole entry): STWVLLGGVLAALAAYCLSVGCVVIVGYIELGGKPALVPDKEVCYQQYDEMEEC
# T1 sequence (A3EZI9 whole entry): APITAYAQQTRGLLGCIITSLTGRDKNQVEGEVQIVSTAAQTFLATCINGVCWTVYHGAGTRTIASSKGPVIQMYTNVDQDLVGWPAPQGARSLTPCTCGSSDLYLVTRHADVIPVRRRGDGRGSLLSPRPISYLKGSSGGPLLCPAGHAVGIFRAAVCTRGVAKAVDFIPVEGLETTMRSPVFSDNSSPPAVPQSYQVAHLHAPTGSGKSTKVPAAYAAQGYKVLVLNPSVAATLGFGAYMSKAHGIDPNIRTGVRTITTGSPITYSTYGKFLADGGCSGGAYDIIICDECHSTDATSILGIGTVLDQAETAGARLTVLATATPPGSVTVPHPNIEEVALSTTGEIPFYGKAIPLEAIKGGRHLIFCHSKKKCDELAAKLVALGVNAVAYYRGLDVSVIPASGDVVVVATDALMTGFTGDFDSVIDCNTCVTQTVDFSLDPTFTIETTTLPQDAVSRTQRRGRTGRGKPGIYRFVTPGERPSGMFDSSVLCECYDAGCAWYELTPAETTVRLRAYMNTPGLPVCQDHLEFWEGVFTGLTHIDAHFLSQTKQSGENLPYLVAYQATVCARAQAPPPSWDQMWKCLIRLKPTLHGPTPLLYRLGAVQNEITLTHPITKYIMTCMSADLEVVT
smiles,measurement,setting,value
COP(=O)(O)CC(NC(=O)c1ccc2nc(Cc3nc4ccc(C(N)=O)cc4[nH]3)n(C)c2c1)C(=O)O (centres undefined),Ki,[1],1360 nM
same,Ki,[2],38.1 µM
CC(C)(C)Cn1c(Cc2nc3ccccc3[nH]2)nc2ccc(C(=O)NC(CP(=O)(O)O)C(=O)O)cc21 (centres undefined),Ki,[3],> 300 µM
same,Ki,[1],610 nM
Cn1c(Cc2nc3c(F)c(F)c(F)c(F)c3[nH]2)nc2ccc(C(=O)NC(CP(=O)(O)O)C(=O)O)cc21 (centres undefined),Ki,[3],17 µM
same,Ki,[1],280 nM
Cn1c(C(F)(F)c2nc3ccc(C(=O)NC(CP(=O)(O)O)C(=O)O)cc3[nH]2)nc2ccc(C(=O)NC(CP(=O)(O)O)C(=O)O)cc21 (centres undefined),Ki,[3],15 µM
same,Ki,[1],73 nM
Cn1c(Cc2nc3ccc(C(=O)NC(CP(=O)(O)O)C(=O)O)cc3[nH]2)nc2ccc(C(=O)NC(CP(=O)(O)O)C(=O)O)cc21 (centres undefined),Ki,[3],21 µM
same,Ki,[1],100 nM
CC(c1nc2ccccc2[nH]1)c1nc2ccc(C(=O)NC(CP(=O)(O)O)C(=O)O)cc2n1C (centres undefined),Ki,[1],230 nM
same,Ki,[2],215 µM
CC(=O)NCc1nc2ccc(C(=O)NC(CP(=O)(O)O)C(=O)O)cc2n1C (centres undefined),Ki,[1],32000 nM
same,Ki,[2],150 µM
Cn1c(C(F)(F)c2nc3cc(F)c(F)cc3[nH]2)nc2ccc(C(=O)NC(CP(=O)(O)O)C(=O)O)cc21 (centres undefined),Ki,[3],15 µM
same,Ki,[1],4000 nM
Cn1c(Cc2nc3c(F)cc(F)cc3[nH]2)nc2ccc(C(=O)NC(CP(=O)(O)O)C(=O)O)cc21 (centres undefined),Ki,[1],240 nM
same,Ki,[2],58 µM
Cn1c(Cc2nc3cc(C(F)(F)F)ccc3[nH]2)nc2ccc(C(=O)NC(CP(=O)(O)O)C(=O)O)cc21 (centres undefined),Ki,[1],410 nM
same,Ki,[2],70 µM
Cc1cccc2[nH]c(C(F)(F)c3nc4ccc(C(=O)NC(CP(=O)(O)O)C(=O)O)cc4n3C)nc12 (centres undefined),Ki,[3],66 µM
same,Ki,[1],21000 nM
Cn1c(Cc2nc3cc(F)ccc3[nH]2)nc2ccc(C(=O)NC(CP(=O)(O)O)C(=O)O)cc21 (centres undefined),Ki,[1],280 nM
same,Ki,[2],95 µM
CC(c1nc2ccccc2[nH]1)c1nc2cccc(C(=O)NC(CP(=O)(O)O)C(=O)O)c2n1C (centres undefined),Ki,[1],1200 nM
same,Ki,[2],181 µM
Cn1c(Cc2nc3c(F)c(F)c(F)cc3[nH]2)nc2ccc(C(=O)NC(CP(=O)(O)O)C(=O)O)cc21 (centres undefined),Ki,[3],21 µM
same,Ki,[1],200 nM
CC(c1nc2ccc(C(N)=O)cc2[nH]1)c1nc2cc(C(=O)C(CP(=O)(O)O)C(=O)O)ccc2n1C (centres undefined),Ki,[1],> 300000 nM
same,Ki,[2],> 300 µM
Cc1cccc2[nH]c(Cc3nc4ccc(C(=O)NC(CP(=O)(O)O)C(=O)O)cc4n3C)nc12 (centres undefined),Ki,[3],> 300 µM
same,Ki,[1],10000 nM
Cn1c(C(F)(F)c2nc3ccc(C(=O)NC(CP(=O)(O)O)C(=O)O)cc3[nH]2)nc2ccc(C(=O)NC(CP(=O)(O)O)C(=O)NC(CP(=O)(O)O)C(=O)O)cc21 (centres undefined),Ki,[3],1 µM
same,Ki,[1],27 nM
Cn1c(C(F)(F)c2nc3c(F)c(F)cc(F)c3[nH]2)nc2ccc(C(=O)NC(CP(=O)(O)O)C(=O)O)cc21 (centres undefined),Ki,[3],12 µM
same,Ki,[1],2900 nM
Cn1c(Cc2nc3ccc(C(=O)NC(CP(=O)(O)O)C(=O)O)cc3n2C)nc2ccccc21 (centres undefined),Ki,[1],3800 nM
same,Ki,[2],140 µM
Cn1c(C(F)(F)c2nc3ccccc3[nH]2)nc2ccc(C(=O)NC(CP(=O)(O)O)C(=O)NC(CP(=O)(O)O)C(=O)O)cc21 (centres undefined),Ki,[3],19.6 µM
same,Ki,[1],820 nM
CC(C)CCn1c(Cc2nc3ccccc3[nH]2)nc2ccc(C(=O)NC(CP(=O)(O)O)C(=O)O)cc21 (centres undefined),Ki,[3],> 300 µM
same,Ki,[1],870 nM
COC(=O)C(CP(=O)(O)O)NC(=O)c1ccc2[nH]c(C(F)(F)c3nc4ccc(C(=O)NC(CP(=O)(O)O)C(=O)OC)cc4n3C)nc2c1 (centres undefined),Ki,[3],32 µM
same,Ki,[1],277 nM
COc1cccc2[nH]c(Cc3nc4ccc(C(=O)NC(CP(=O)(O)O)C(=O)O)cc4n3C)nc12 (centres undefined),Ki,[3],24 µM
same,Ki,[1],490 nM
Cn1c(C(F)(F)c2nc3ccccc3[nH]2)nc2ccc(C(=O)NC(CP(=O)(O)O)C(=O)O)cc21 (centres undefined),Ki,[3],1.1 µM
Cn1c(C(F)c2nc3c(F)c(F)cc(F)c3[nH]2)nc2ccc(C(=O)NC(CP(=O)(O)O)C(=O)O)cc21 (centres undefined),Ki,[3],72 µM
same,Ki,[1],550 nM
Cn1c(C(F)(F)c2nc3c(F)cc(F)cc3[nH]2)nc2ccc(C(=O)NC(CP(=O)(O)O)C(=O)O)cc21 (centres undefined),Ki,[3],25 µM
same,Ki,[1],1400 nM
Cc1ccc2nc(Cc3nc4ccc(C(=O)NC(CP(=O)(O)O)C(=O)O)cc4n3C)[nH]c2c1 (centres undefined),Ki,[3],98 µM
same,Ki,[1],240 nM
CC(c1ncc[nH]1)c1nc2ccc(C(=O)NC(CP(=O)(O)O)C(=O)O)cc2n1C (centres undefined),Ki,[1],83000 nM
same,Ki,[2],110 µM
Cn1c(C(F)c2nc3c(F)cc(F)cc3[nH]2)nc2ccc(C(=O)NC(CP(=O)(O)O)C(=O)O)cc21 (centres undefined),Ki,[3],91 µM
same,Ki,[1],660 nM
Cn1c(Cc2nc3ccc(C(N)=O)cc3[nH]2)nc2ccc(C(=O)NCC(=O)O)cc21,Ki,[1],68000 nM
same,Ki,[2],> 300 µM
Cn1c(Cc2nc3cc(F)c(F)cc3[nH]2)nc2ccc(C(=O)NC(CP(=O)(O)O)C(=O)O)cc21 (centres undefined),Ki,[1],210 nM
same,Ki,[2],25 µM
Cn1c(Cc2nc3ccc(O)cc3[nH]2)nc2ccc(C(=O)NC(CP(=O)(O)O)C(=O)O)cc21 (centres undefined),Ki,[3],250 µM
same,Ki,[1],190 nM
CC(C)Cn1c(Cc2nc3ccccc3[nH]2)nc2ccc(C(=O)NC(CP(=O)(O)O)C(=O)O)cc21 (centres undefined),Ki,[3],> 300 µM
same,Ki,[1],370 nM
Cn1c(Cc2nc3ccccc3[nH]2)nc2ccc(C(=O)NC(CP(=O)(O)O)C(=O)O)cc21 (centres undefined),Ki,[3],> 300 µM
same,Ki,[1],450 nM
Cn1c(C(F)c2nc3ccccc3[nH]2)nc2ccc(C(=O)NC(CP(=O)(O)O)C(=O)O)cc21 (centres undefined),Ki,[3],37 µM
same,Ki,[1],470 nM
CC(C)n1c(Cc2nc3ccccc3[nH]2)nc2ccc(C(=O)NC(CP(=O)(O)O)C(=O)O)cc21 (centres undefined),Ki,[3],> 300 µM
same,Ki,[1],12000 nM
Cn1c(Cc2nc3c(F)c(F)ccc3[nH]2)nc2ccc(C(=O)NC(CP(=O)(O)O)C(=O)O)cc21 (centres undefined),Ki,[3],140 µM
same,Ki,[1],270 nM
Cn1c(Cc2nc3c(F)cc(F)c(F)c3[nH]2)nc2ccc(C(=O)NC(CP(=O)(O)O)C(=O)O)cc21 (centres undefined),Ki,[3],22 µM
same,Ki,[1],350 nM
COc1ccc2nc(Cc3nc4ccc(C(=O)NC(CP(=O)(O)O)C(=O)O)cc4n3C)[nH]c2c1 (centres undefined),Ki,[3],187 µM
same,Ki,[1],200 nM
Cn1c(C(F)(F)c2nc3ccc(Cl)cc3[nH]2)nc2ccc(C(=O)NC(CP(=O)(O)O)C(=O)O)cc21 (centres undefined),Ki,[3],38 µM
same,Ki,[1],2400 nM
Cn1c(C(F)(F)c2nc3ccc(C(N)=O)cc3[nH]2)nc2ccc(C(=O)NC(CP(=O)(O)O)C(=O)O)cc21 (centres undefined),Ki,[3],74 µM
same,Ki,[1],1200 nM
Cn1c(Cc2nc3ccc(Cl)cc3[nH]2)nc2ccc(C(=O)NC(CP(=O)(O)O)C(=O)O)cc21 (centres undefined),Ki,[1],380 nM
same,Ki,[2],130 µM
Cn1c(Cc2nc3cc(C(N)=O)ccc3[nH]2)nc2ccc(C(=O)NC(CP(=O)(O)O)C(=O)O)cc21 (centres undefined),Ki,[3],170 µM
same,Ki,[1],200 nM
O=C(NC(CP(=O)(O)O)C(=O)O)c1ccc2nc(Cc3nc4ccccc4[nH]3)n(CC3CC3)c2c1 (centres undefined),Ki,[3],140 µM
same,Ki,[1],140 nM
Cn1c(C(F)(F)c2nc3cc(F)ccc3[nH]2)nc2ccc(C(=O)NC(CP(=O)(O)O)C(=O)O)cc21 (centres undefined),Ki,[3],55 µM
same,Ki,[1],1300 nM
